Reference: ChEMBL document CHEMBL5584288, “Synthesis, biological evaluation and metadynamics simulations of novel N-methyl β-sheet breaker peptides as inhibitors of Alzheimer's β-amyloid fibrillogenesis” (RSC Med Chem, 2024)
The source made the active and inactive calls. The rule behind the calls is not given here. Square brackets hold non-standard residues; d marks the D form. Peptide text beside a SMILES is read from it. Sar = CNCC(=O)O

What was measured:
[1] = biological target: Amyloid-beta precursor protein (Homo sapiens) (UniProt P05067); test: Inhibition of amyloid beta (1 to 42) (unknown origin) aggregation assessed as reduction in amyloid beta fibril formation at 200 uM incubated for 12 hrs by ThT-based fluorescence analysis
Sequence of Amyloid-beta precursor protein (Homo sapiens) (P05067 whole entry): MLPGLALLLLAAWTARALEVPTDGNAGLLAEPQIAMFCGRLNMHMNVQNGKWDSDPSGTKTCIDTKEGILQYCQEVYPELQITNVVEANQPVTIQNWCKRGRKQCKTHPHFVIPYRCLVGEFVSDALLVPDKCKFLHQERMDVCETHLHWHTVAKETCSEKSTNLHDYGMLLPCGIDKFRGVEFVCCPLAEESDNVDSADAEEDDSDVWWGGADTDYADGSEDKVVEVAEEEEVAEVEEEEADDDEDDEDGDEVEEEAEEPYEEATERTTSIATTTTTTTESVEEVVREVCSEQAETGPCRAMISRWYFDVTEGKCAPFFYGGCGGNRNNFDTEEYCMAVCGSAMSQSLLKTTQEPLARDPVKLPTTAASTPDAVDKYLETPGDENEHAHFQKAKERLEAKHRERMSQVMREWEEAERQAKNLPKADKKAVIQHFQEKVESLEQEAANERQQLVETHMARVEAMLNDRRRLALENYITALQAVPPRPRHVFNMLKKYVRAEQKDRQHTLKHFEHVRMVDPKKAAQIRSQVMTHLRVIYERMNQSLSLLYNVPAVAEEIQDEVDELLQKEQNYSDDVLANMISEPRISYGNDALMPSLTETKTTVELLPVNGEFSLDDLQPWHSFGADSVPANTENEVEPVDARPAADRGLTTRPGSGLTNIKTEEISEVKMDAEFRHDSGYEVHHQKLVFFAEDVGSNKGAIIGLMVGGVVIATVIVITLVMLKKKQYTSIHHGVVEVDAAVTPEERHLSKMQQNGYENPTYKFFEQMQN
Summary of the method: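 Aβ1–42 (20 μM) incubated alone or with peptide (200 μM, tenfold molar excess) plus ThT (10 μM) in 20 mM Tris-HCl pH 7.4 at 20 °C. Real-time fluorescence (excitation 450 nm, emission 482 nm) recorded every 30 min for ~12 h. Intensity plotted against time. Three independent experiments.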

SH-SY5Y [2] = test: Cytoprotective activity against amyloid beta (25 to 35 residues)-induced toxicity in human SH-SY5Y cells assessed as increase in cell viability at 100 uM incubated for 24 hrs by MTT assay relative to control; assay type: functional
Summary of the method: (§1)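 SH-SY5Y cells seeded at 2.0 × 10^4 per well, after 24 h exposed to Aβ25–35 (100.0 μM; DMSO stock 12.5 mM) for 48 h, washed twice with PBS, then given test peptides for a further 24 h. MTT read-out as in cytotoxicity assay. Viability relative to untreated control cells. Mean ± SD of six measurements from three independent experiments.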

SH-SY5Y [3] = test: Cytoprotective activity against amyloid beta (25 to 35 residues)-induced toxicity in human SH-SY5Y cells assessed as increase in cell viability incubated for 24 hrs by MTT assay; assay type: functional, cell-based; settings: dose 10-100 µM; summary of the method: as §1
SH-SY5Y [4] = test: Cytotoxicity against human SH-SY5Y cells assessed as reduction in cell viability at 10 to 100 uM after 48 hrs by MTT assay; assay type: toxicity, cell-based; settings: dose 10-100 µM
Summary of the method: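 Human SH-SY5Y neuroblastoma cells in DMEM with 10% FBS, penicillin/streptomycin, 37 °C, 5% CO2. Seeded at 1.5 × 10^4 per well, treated after 24 h, exposed 48 h. MTT 0.50 mg mL⁻¹ for 4 h at 37 °C, formazan dissolved in DMSO, absorbance 570 nm. Viability expressed as % mitochondrial redox activity of untreated control.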

[5] = Drug uptake in human SH-SY5Y cells at 100 uM by UHPLC-HR MS analysis; assay type: ADME, cell-based
Summary of the method: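 SH-SY5Y cells seeded at 2.0 × 10^6 per 100 mm dish, treated after 24 h with peptides (100 μM) in FBS-free medium. Cell pellets quenched and extracted, sonicated 5 min, centrifuged 3500 rpm at 0 °C for 10 min. Supernatant lyophilized, reconstituted in acetonitrile and analysed by UHPLC-HR TOF-MS/MS, with extracted ion chromatograms of protonated molecular ions.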

SH-SY5Y [6] = test: Cytoprotective activity against amyloid beta (25 to 35 residues)-induced toxicity in human SH-SY5Y cells assessed as increase in cell viability at 10 uM incubated for 24 hrs by MTT assay relative to control; assay type: functional; summary of the method: as §1

Compound | inhibition [1] | Drug uptake [5] | Activity (SH-SY5Y [2]) [%] | Activity (SH-SY5Y [3]) | Activity (SH-SY5Y [4]) | Activity (SH-SY5Y [6]) [%]
CC[C@H](C)[C@H](NC(C)=O)C(=O)N[C@H](C(=O)N(C)CC(=O)N[C@@H](CC(C)C)C(=O)N[C@@H](CCSC)C(=O)N[C@H](C(=O)NCC(=O)N(C)CC(=O)N[C@H](C(N)=O)C(C)C)C(C)C)[C@@H](C)CC | Active |  |  |  |  | 
CC(=O)N[C@@H](Cc1ccccc1)C(=O)N[C@@H](CCCCN)C(=O)N[C@@H](CCC(=O)O)C(=O)N(C)CC(=O)N(C)CC(=O)N[C@H](C(N)=O)C(C)C (Ac-FKE[Sar][Sar]V-NH2) | Active |  |  |  |  | 
Ac-LPFFD-NH2 | Active |  | 110.8 | Dose-Dependent Effect | Non-Toxic | 

More lines, main results first:

inhibition [1] | Drug uptake [5] | Compound | Activity (SH-SY5Y [2]) [%] | Activity (SH-SY5Y [3]) | Activity (SH-SY5Y [4]) | Activity (SH-SY5Y [6]) [%]
Active | Active | CC(=O)N[C@@H](CCCCN)C(=O)N(C)CC(=O)N[C@H](C(=O)N[C@@H](Cc1ccccc1)C(=O)N[C@@H](Cc1ccccc1)C(=O)N(C)CC(=O)N[C@@H](CCC(=O)O)C(N)=O)C(C)C (Ac-K[Sar]VFF[Sar]E-NH2) | 142.1 | Dose-Dependent Effect | Non-Toxic | 
Active | Active | CC(=O)N[C@@H](CCCCN)C(=O)N(C)CC(=O)N[C@H](C(=O)N[C@@H](Cc1ccccc1)C(=O)N(C)CC(=O)N[C@@H](CCC(=O)O)C(N)=O)C(C)C (Ac-K[Sar]VF[Sar]E-NH2) |  | Dose-Dependent Effect | Non-Toxic | ~30
